≈ marks a conversion by molar mass, not a printed value. Calls of active or inactive are those of the source. No cut-off for these calls is given here.
Tests used:
[1] = tested on: Klebsiella pneumoniae; assay: Antibacterial activity against ESBL positive Klebsiella pneumoniae ATCC 700603 after 24 hrs by resazurin dye based microdilution assay; assay type: functional; conditions: Klebsiella pneumoniae, 700603, 24 h
Method in brief: (§1)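 MIC taken as the lowest concentration giving visible inhibition and/or by resazurin (1 mg/mL). Gentamicin was the control. Run in duplicate, repeated at least three times.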

[2] = tested on: Klebsiella pneumoniae; assay: Antibacterial activity against carbapenemase positive Klebsiella pneumoniae BAA 1705 after 24 hrs by resazurin dye based microdilution assay; assay type: functional; conditions: BAA 1705, 24 h; method in brief: as §1
[3] = tested on: Leishmania panamensis; assay: Antileshmanial activity against EpiR/GFP fused Leishmania panamensis MHOM/CO/87/UA140 intracellular amastigotes infected in human […] cells after 72 hrs by flow cytometric method; assay type: functional, cell-based; conditions: MHOM/CO/87/UA140, 72 h
Method in brief: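 PMA-treated U-937 cells (3 × 10^5 cells/mL) infected with stationary-phase GFP L. panamensis promastigotes (15:1), 3 h at 34 °C, then washed. After 24 h, compounds added at 50, 12.5, 3.125 and 0.78 µg/mL for 72 h at 37 °C. EC50 by Probit; triplicate, two experiments.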

[4] = tested on: K562; assay: Growth inhibition of human K562 cells at 10 uM incubated for 48 hrs by sulforhodamine B assay; assay type: functional, cell-based
Method in brief: (§2)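 NCI 60-line panel, single 10 μM dose. Cells were grown in RPMI-1640 with 5% FBS and 2 mM L-glutamine and pre-incubated 24 h before compound addition (DMSO stock). Exposure was 48 h at 37 °C, 5% CO2. Cells were fixed with cold TCA (10% final), stained with 0.4% SRB, bound dye dissolved in 10 mM Tris base, A515 read. Growth was taken relative to time-zero and untreated control plates.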

[5] = tested on: MOLT-4; assay: Growth inhibition of human MOLT4 cells at 10 uM incubated for 48 hrs by sulforhodamine B assay; assay type: functional, cell-based; method in brief: as §2
[6] = tested on: SR; assay: Growth inhibition of human SR cells at 10 uM incubated for 48 hrs by sulforhodamine B assay; assay type: functional, cell-based
Method in brief: (§3)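 NCI-60 single-dose screen at 10 µM for 48 h. Cells were grown in RPMI-1640 with 5% FBS and 2 mM L-glutamine and preincubated 24 h before compound. Time-zero plates were TCA-fixed at compound addition. After exposure, cells were TCA-fixed, stained with SRB and read at 515 nm. Percentage growth was calculated against time-zero and untreated-control absorbances.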

[7] = tested on: HOP-62; assay: Growth inhibition of human HOP62 cells at 10 uM incubated for 48 hrs by sulforhodamine B assay; assay type: functional, cell-based
Method in brief: (§4)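 NCI 60-cell-line screen at a single 10 µM dose. Cells in RPMI-1640 with 5% FBS and 2 mM L-glutamine, pre-incubated 24 h, then treated for 48 h at 37 °C. TCA fixation, sulforhodamine B staining, absorbance at 515 nm. Percentage growth calculated against time-zero and untreated controls.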

[8] = tested on: NCI-H522; assay: Growth inhibition of human NCI-H522 cells at 10 uM incubated for 48 hrs by sulforhodamine B assay; assay type: functional, cell-based; method in brief: as §2
[9] = tested on: HCC 2998; assay: Growth inhibition of human HCC2998 cells at 10 uM incubated for 48 hrs by sulforhodamine B assay; assay type: functional, cell-based; method in brief: as §4
[10] = tested on: HCT-116; assay: Growth inhibition of human HCT116 cells at 10 uM incubated for 48 hrs by sulforhodamine B assay; assay type: functional, cell-based; method in brief: as §4
[11] = tested on: SF-539; assay: Growth inhibition of human SF539 cells at 10 uM incubated for 48 hrs by sulforhodamine B assay; assay type: functional, cell-based; method in brief: as §2
[12] = tested on: UACC-257; assay: Growth inhibition of human UACC257 cells at 10 uM incubated for 48 hrs by sulforhodamine B assay; assay type: functional, cell-based; method in brief: as §3
[13] = tested on: UACC-62; assay: Growth inhibition of human UACC62 cells at 10 uM incubated for 48 hrs by sulforhodamine B assay; assay type: functional, cell-based; method in brief: as §3
[14] = tested on: OVCAR-3; assay: Growth inhibition of human OVCAR3 cells at 10 uM incubated for 48 hrs by sulforhodamine B assay; assay type: functional, cell-based; method in brief: as §2
[15] = tested on: OVCAR-4; assay: Growth inhibition of human OVCAR4 cells at 10 uM incubated for 48 hrs by sulforhodamine B assay; assay type: functional, cell-based; method in brief: as §2
[16] = tested on: 786-0; assay: Growth inhibition of human 786-0 cells at 10 uM incubated for 48 hrs by sulforhodamine B assay; assay type: functional, cell-based; method in brief: as §4
[17] = tested on: ACHN; assay: Growth inhibition of human ACHN cells at 10 uM incubated for 48 hrs by sulforhodamine B assay; assay type: functional, cell-based; method in brief: as §4
[18] = tested on: CAKI-1; assay: Growth inhibition of human Caki1 cells at 10 uM incubated for 48 hrs by sulforhodamine B assay; assay type: functional, cell-based; method in brief: as §4
[19] = tested on: RXF 393; assay: Growth inhibition of human RXF393 cells at 10 uM incubated for 48 hrs by sulforhodamine B assay; assay type: functional, cell-based; method in brief: as §2
[20] = tested on: Hs-578T; assay: Growth inhibition of human Hs578T cells at 10 uM incubated for 48 hrs by sulforhodamine B assay; assay type: functional, cell-based; method in brief: as §2
[21] = tested on: BT-549; assay: Growth inhibition of human BT549 cells at 10 uM incubated for 48 hrs by sulforhodamine B assay; assay type: functional, cell-based; method in brief: as §4
[22] = tested on: MDA-MB-468; assay: Growth inhibition of human MDA-MB-468 cells at 10 uM incubated for 48 hrs by sulforhodamine B assay; assay type: functional, cell-based; method in brief: as §2
[23] = tested on: Cryptococcus neoformans; assay: Antifungal activity against Cryptococcus neoformans ATCC 32264 incubated for 48 hrs under dark condition by broth microdilution method; assay type: functional; conditions: ATCC 32264, 48 h
Method in brief: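 CLSI M27-A3 broth microdilution in RPMI-1640, DMSO ≤1%, compounds at 250-0.98 µg/mL final. Inoculum 1-5 × 10^3 CFU/mL. Incubated 48 h at 30 °C in a moist dark chamber, read at OD405. MIC80 and MIC50 taken from % inhibition dose-response curves (mean ± SEM, triplicate). Amphotericin B was the positive control.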

[24] = tested on: Candida albicans; assay: Growth inhibition of Candida albicans ATCC 10231 at 250 ug/ml incubated for 48 hrs under dark condition by broth microdilution method relative to control; assay type: functional; conditions: ATCC 10231, 48 h, read-out: GI
Method in brief: (§5)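 CLSI M27-A3 broth microdilution in RPMI-1640, DMSO ≤1%. Inoculum 1-5 × 10^3 CFU/mL. Incubated 48 h at 30 °C, dark. % inhibition = 100 − (OD405 test − sterility control)/(OD405 growth control − sterility control), with growth and sterility control wells. Triplicate.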

[25] = tested on: Candida albicans; assay: Growth inhibition of Candida albicans ATCC 10231 at 7.8 ug/ml incubated for 48 hrs under dark condition by broth microdilution method relative to control; assay type: functional; conditions: ATCC 10231, 48 h, read-out: GI; method in brief: as §5
[26] = tested on: Cryptococcus neoformans; assay: Growth inhibition of Cryptococcus neoformans ATCC 32264 at 250 ug/ml incubated for 48 hrs under dark condition by broth microdilution method relative to control; assay type: functional; conditions: ATCC 32264, 48 h, read-out: GI; method in brief: as §5
[27] = tested on: Cryptococcus neoformans; assay: Growth inhibition of Cryptococcus neoformans ATCC 32264 at 125 ug/ml incubated for 48 hrs under dark condition by broth microdilution method relative to control; assay type: functional; conditions: ATCC 32264, 48 h, read-out: GI; method in brief: as §5
[28] = tested on: Cryptococcus neoformans; assay: Growth inhibition of Cryptococcus neoformans ATCC 32264 at 3.4 ug/ml incubated for 48 hrs under dark condition by broth microdilution method relative to control; assay type: functional; conditions: ATCC 32264, 48 h, read-out: GI
[29] = tested on: Neisseria gonorrhoeae; assay: Antibacterial activity against beta lactamase positive Neisseria gonorrhoeae ATCC 31426 by oxidase test; assay type: functional
Method in brief: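 Agar dilution MIC on GC agar with 1% isovitalex containing increasing compound concentrations. Plates inoculated with about 1×10^4 CFU (5 µL). MIC is the lowest concentration that inhibited growth, with growth confirmed by oxidase test. Run in duplicate, repeated at least three times.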

COc1cc(C2=NN(c3ccc(Cl)cc3)C(c3cccc(Nc4ccnc5cc(Cl)ccc45)c3)C2)cc(OC)c1OC (stereo not given)
MIC [1]: > 1000 µg/mL
MIC [2]: > 1000 µg/mL
EC50 [3]: 21.3 µg/mL (≈ 35.5 µM)
growth inhibition (GI) [4]: inactive
growth inhibition (GI) [5]: inactive
growth inhibition (GI) [6]: inactive
growth inhibition (GI) [7]: inactive
growth inhibition (GI) [8]: inactive
growth inhibition (GI) [9]: inactive
growth inhibition (GI) [10]: inactive
growth inhibition (GI) [11]: inactive
growth inhibition (GI) [12]: inactive
growth inhibition (GI) [13]: inactive
growth inhibition (GI) [14]: inactive
growth inhibition (GI) [15]: inactive
growth inhibition (GI) [16]: inactive
growth inhibition (GI) [17]: inactive
growth inhibition (GI) [18]: inactive
growth inhibition (GI) [19]: inactive
growth inhibition (GI) [20]: inactive
growth inhibition (GI) [21]: inactive
growth inhibition (GI) [22]: inactive
MIC50 [23]: ≥ 250 µg/mL
MIC80 [23]: ≥ 250 µg/mL
inhibition of growth at 250 µg/mL [24]: 26.5%
inhibition of growth at 7.8 µg/mL [25]: 4.21%
inhibition of growth at 250 µg/mL [26]: 21.7%
inhibition of growth at 125 µg/mL [27]: 17.1%
inhibition of growth at 3.4 µg/mL [28]: 8.08%
MIC [29]: > 1000 µg/mL
